Results on two compounds are retold here after ChEMBL document CHEMBL1124493, “Synthesis and tumor uptake of 5-82Br- and 5-131I-labeled 5-halo-1-(2-fluoro-2-deoxy-beta-D-ribofuranosyl)uracils” (J Med Chem, 1989).

Data set [1] relates to Mus musculus. The data set can be described thus: Biodistribution of intravenously injected [82Br]-labeled compound in blood of BDF1 female mice bearing subcutaneous Lewis lung carcinoma after 4 hours. The data set is classed as ADME, organism-based. Conditions: in vivo, iv. The method, boiled down: (§1)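 82Br-labeled nucleoside given intravenously to female BDF1 mice bearing subcutaneous Lewis lung carcinoma, at 47-130 μg carrying 20-60 kBq. Mice sacrificed at each time point. Wet-weighed tissues γ-counted. Values are percent injected dose per gram wet tissue, mean ± SD, n = 6.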

Data set [2] has as its system Mus musculus. The data set can be described thus: Biodistribution of intravenously injected [82Br]-labeled compound in skin of BDF1 female mice bearing subcutaneous Lewis lung carcinoma after 1 hours. The note with it: in vivo, iv. It is filed as ADME, organism-based, Zone of skin. An outline of the steps: (§2)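 Female BDF1 mice with subcutaneous Lewis lung carcinoma given an iv injection of [82Br]-labelled nucleoside, 47-130 μg carrying 20-60 kBq 82Br. Tissues were excised, weighed wet and γ-counted. Values are percent injected dose per gram of wet tissue, mean ± standard deviation of six animals, with organ-to-tumour ratios derived.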

Data set [3] deals with Mus musculus. The experiment in a line: Biodistribution of intravenously injected [82Br]-labeled compound in stomach of BDF1 female mice bearing subcutaneous Lewis lung carcinoma after 24 hours. The data set is classed as ADME, organism-based. The note with it: in vivo, iv.
Data set [4] has as its system Mus musculus. The data set can be described thus: Biodistribution of intravenously injected [82Br]-labeled compound in liver of BDF1 female mice bearing subcutaneous Lewis lung carcinoma after 1 hours. The data set is classed as ADME, organism-based. Conditions: in vivo, iv. An outline of the steps: as §2
The test system of data set [5] is Mus musculus. The data set can be described thus: Biodistribution of intravenously injected [82Br]-labeled compound in lung of BDF1 female mice bearing subcutaneous Lewis lung carcinoma after 0.25 hours. The data set is classed as ADME, organism-based. Conditions: in vivo, iv. The method, boiled down:
as §2

Data set [6] concerns Mus musculus. The experiment in a line: Biodistribution of intravenously injected [82Br]-labeled compound in blood of BDF1 female mice bearing subcutaneous Lewis lung carcinoma after 24 hours. It is filed as ADME, organism-based. The note with it: in vivo, iv. An outline of the steps: as §1
Data set [7] has as its system Mus musculus. The data set can be described thus: Biodistribution of intravenously injected [82Br]-labeled compound in tumor of BDF1 female mice bearing subcutaneous Lewis lung carcinoma after 8 hours. The data set is classed as ADME, organism-based. Conditions: in vivo, iv.
The subject of data set [8] is Mus musculus. The experiment in a line: Biodistribution of intravenously injected [82Br]-labeled compound in lung of BDF1 female mice bearing subcutaneous Lewis lung carcinoma after 0.5 hours. Conditions: in vivo, iv. The data set is classed as ADME, organism-based. An outline of the steps: as §2
Data set [9] relates to Mus musculus. The data set can be described thus: Biodistribution of intravenously injected [82Br]-labeled compound in gut of BDF1 female mice bearing subcutaneous Lewis lung carcinoma after 2 hours. It is filed as ADME, organism-based. Conditions: in vivo, iv. An outline of the steps: as §2
Data set [10] relates to Mus musculus. The data set can be described thus: Biodistribution of intravenously injected [82Br]-labeled compound in heart of BDF1 female mice bearing subcutaneous Lewis lung carcinoma after 24 hours. It is filed as ADME, organism-based. The note with it: in vivo, iv. An outline of the steps: as §2
Data set [11] has as its system Mus musculus. The data set can be described thus: Biodistribution of intravenously injected [82Br]-labeled compound in tumor of BDF1 female mice bearing subcutaneous Lewis lung carcinoma after 4 hr. It is filed as ADME, organism-based. The note with it: in vivo, iv.
Data set [12] deals with Mus musculus. The data set can be described thus: Biodistribution of intravenously injected [82Br]-labeled compound in tumor of BDF1 female mice bearing subcutaneous Lewis lung carcinoma after 0.25 hours. It is filed as ADME, organism-based. The note with it: in vivo, iv.
Data set [13] has as its system Mus musculus. The data set can be described thus: Biodistribution of intravenously injected [82Br]-labeled compound in kidney of BDF1 female mice bearing subcutaneous Lewis lung carcinoma after 0.25 hours. It is filed as ADME, organism-based. Conditions: in vivo, iv. The method, boiled down: as §2
For data set [14], the system named is Mus musculus. The data set can be described thus: Biodistribution of intravenously injected [82Br]-labeled compound in bone of BDF1 female mice bearing subcutaneous Lewis lung carcinoma after 0.5 hours. It is filed as ADME, organism-based, Bone element. The note with it: in vivo, iv. The method, boiled down:
as §1

The subject of data set [15] is Mus musculus. The data set can be described thus: Biodistribution of intravenously injected [82Br]-labeled compound in spleen of BDF1 female mice bearing subcutaneous Lewis lung carcinoma after 0.25 hours. Conditions: in vivo, iv. It is filed as ADME, organism-based. An outline of the steps: as §2
For data set [16], the system named is Mus musculus. The experiment in a line: Biodistribution of intravenously injected [82Br]-labeled compound in heart of BDF1 female mice bearing subcutaneous Lewis lung carcinoma after 2 hours. The data set is classed as ADME, organism-based. The note with it: in vivo, iv. An outline of the steps: as §2
Data set [17] concerns Mus musculus. The experiment in a line: Biodistribution of intravenously injected [82Br]-labeled compound in gut of BDF1 female mice bearing subcutaneous Lewis lung carcinoma after 1 hours. The data set is classed as ADME, organism-based. Conditions: in vivo, iv. The method, boiled down:
as §1

Data set [18] has as its system Mus musculus. The data set can be described thus: Biodistribution of intravenously injected [131I]-labeled compound in blood of BDF1 female mice bearing subcutaneous Lewis lung carcinoma after 0.25 hours. The data set is classed as ADME, organism-based. The note with it: in vivo, iv. An outline of the steps: (§3)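 Female BDF1 mice bearing subcutaneous Lewis lung carcinoma received a single intravenous dose of 0.5-1.8 μg of the 131I-labeled nucleoside (55-110 kBq). They were sacrificed at set times, and tissues were weighed wet and γ-counted. Activity is expressed as percent of injected dose per gram of wet tissue, given as mean ± standard deviation for six animals.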

The test system of data set [19] is Mus musculus. The experiment in a line: Biodistribution of intravenously injected [131I]-labeled compound in liver of BDF1 female mice bearing subcutaneous Lewis lung carcinoma after 8 hours. The data set is classed as ADME, organism-based. The note with it: in vivo, iv. The method, boiled down: as §3
Data set [20] deals with Mus musculus. The experiment in a line: Biodistribution of intravenously injected [131I]-labeled compound in liver of BDF1 female mice bearing subcutaneous Lewis lung carcinoma after 4 hours. It is filed as ADME, organism-based. The note with it: in vivo, iv. An outline of the steps:
as §3

In data set [21] the test system is Mus musculus. The data set can be described thus: Biodistribution of intravenously injected [131I]-labeled compound in tumor of BDF1 female mice bearing subcutaneous Lewis lung carcinoma after 24 hours. The data set is classed as ADME, organism-based. Conditions: in vivo, iv. The method, boiled down: (§4)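 Female BDF1 mice with subcutaneous Lewis lung carcinoma given i.v. 0.5-1.8 μg of 131I-labeled nucleoside (55-110 kBq). Killed at set times. Tissues weighed wet and γ-counted. Radioactivity expressed as percent injected dose per gram wet tissue, mean ± SD of six animals.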

For data set [22], the species on record is Mus musculus. The data set can be described thus: Urinary [131I]- compound observed in BDF1 female mice bearing lewis lung tumor after 2-3 hr of injected [131I]-compound. The data set is classed as functional, tissue-based. The note with it: Urine.
In data set [23] the test system is Mus musculus. The experiment in a line: Biodistribution of intravenously injected [131I]-labeled compound in spleen of BDF1 female mice bearing subcutaneous Lewis lung carcinoma after 2 hours. It is filed as ADME, organism-based. Conditions: in vivo, iv. An outline of the steps: as §4
Data set [24] deals with Mus musculus. The data set can be described thus: Biodistribution of intravenously injected [131I]-labeled compound in stomach of BDF1 female mice bearing subcutaneous Lewis lung carcinoma after 24 hours. The note with it: in vivo, iv. It is filed as ADME, organism-based. The method, boiled down: as §4
Data set [25] relates to Mus musculus. The experiment in a line: Biodistribution of intravenously injected [131I]-labeled compound in gut of BDF1 female mice bearing subcutaneous Lewis lung carcinoma after 0.25 hours. It is filed as ADME, organism-based. Conditions: in vivo, iv. An outline of the steps: as §3
Data set [26] is filed under the species Mus musculus. The data set can be described thus: Urinary iodide observed in BDF1 female mice bearing lewis lung tumor after 2-3 hr of injected [131I]-compound. The data set is classed as functional, tissue-based. The note with it: Urine.
Data set [27] has as its system Mus musculus. The experiment in a line: Biodistribution of intravenously injected [131I]-labeled compound in liver of BDF1 female mice bearing subcutaneous Lewis lung carcinoma after 2 hours. Conditions: in vivo, iv. It is filed as ADME, organism-based. The method, boiled down:
as §3

Data set [28] relates to Mus musculus. The experiment in a line: Biodistribution of intravenously injected [131I]-labeled compound in heart of BDF1 female mice bearing subcutaneous Lewis lung carcinoma after 8 hours. The data set is classed as ADME, organism-based. Conditions: in vivo, iv. An outline of the steps: as §3
The test system of data set [29] is Mus musculus. The experiment in a line: Biodistribution of intravenously injected [131I]-labeled compound in lung of BDF1 female mice bearing subcutaneous Lewis lung carcinoma after 24 hours. It is filed as ADME, organism-based. The note with it: in vivo, iv. An outline of the steps: as §3
Data set [30] has as its system Mus musculus. The experiment in a line: Biodistribution of intravenously injected [131I]-labeled compound in lung of BDF1 female mice bearing subcutaneous Lewis lung carcinoma after 2 hours. The note with it: in vivo, iv. The data set is classed as ADME, organism-based. The method, boiled down: as §3
The test system of data set [31] is Mus musculus. The experiment in a line: Biodistribution of intravenously injected [131I]-labeled compound in liver of BDF1 female mice bearing subcutaneous Lewis lung carcinoma after 0.25 hours. The note with it: in vivo, iv. The data set is classed as ADME, organism-based. The method, boiled down: as §3
The species entered for data set [32] is Mus musculus. The experiment in a line: Urinary [131I]5-iodouracil observed in BDF1 female mice bearing lewis lung tumor after 2-3 h of injected [131I]-compound. Conditions: Urine. The data set is classed as functional, tissue-based.
Data set [33] relates to Mus musculus. The experiment in a line: Biodistribution of intravenously injected [131I]-labeled compound in tumor of BDF1 female mice bearing subcutaneous Lewis lung carcinoma after 8 hours. It is filed as ADME, organism-based. Conditions: in vivo, iv. An outline of the steps: as §4

For the compound `O=c1[nH]c(=O)n([C@H]2O[C@@H](CO)[C@H](O)[C@H]2F)cc1Br`, the Injected dose/g in data set [1] came to 0.6%; in data set [2] it was 0.45%; in data set [3], 0.34%; in data set [4], 0.34%; in data set [5], 1.7%; in data set [6], 0.51%. In addition, the Injected dose/g in data set [7] came to 0.46%; in [8] it was 0.91%; in data set [9], 0.41%; in data set [10] it was 0.48%; in [11], 0.37%; in [12] it was 1.39%. Further, the Injected dose/g was 7.69% in data set [13]; 0.3% in data set [14]; 1.06% in data set [15]; 0.48% in data set [16]; 0.42% in data set [17].

Consider `O=c1[nH]c(=O)n([C@@H]2O[C@H](CO)[C@@H](O)[C@H]2F)cc1I`, for which the Injected dose/g worked out at 19% in data set [18]; 1.4% in data set [19]; 2.6% in data set [20]; 0.08% in data set [21]; 1.8% in data set [23]; 0.21% in data set [24]. In addition, the Injected dose/g is 3.1% in data set [25]; 2.8% in data set [27]; 1.6% in data set [28]; 0.1% in data set [29]; 5.1% in data set [30]; 5.3% in [31]. In data set [33], the Injected dose/g was 1.9%. Further, the Radioactive constituents in data set [22] was determined as 82.8%; in [26], 13.7%; in [32] it was 0%.
